According to ChEMBL document CHEMBL1127600, “Mercaptoacyl amino acid inhibitors of atriopeptidase. 1. Structure-activity relationship studies of methionine and S-alkylcysteine derivatives” (J Med Chem, 1994):

Columns and labels:
Rattus norvegicus [1] = experiment: In vivo potentiation of ANF induced hypotension in rat, following subcutaneous dose of 30 mg/kg; assay type: functional
In short: (§1)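 Conscious male SHR (270–300 g) had caudal artery and jugular vein cannulae placed under ether. After at least 90 min of stabilization, ANF 103-125 or 99-126 was given as an iv bolus at a submaximal dose. 60–90 min later, drug or vehicle (0.2% aqueous methylcellulose with 20% Tris-HCl) was given sc. ANF was repeated 15 min after dosing, and the response was compared with vehicle controls. Values are means of four or more animals.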

Rattus norvegicus [2] = experiment: Tested for in vivo Antihypertensive activity in DOCA rat by giving peroral dose of 30 mg/kg; assay type: functional; conditions: route oral
In short: (§2)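 Male Sprague-Dawley rats (100–150 g) had DOCA-Na hypertension induced and were used 17–21 days later if mean BP was >150 mmHg. Rats were not fasted. Mean BP was recorded after 90-min equilibration. Dosing was sc in TRIS buffer (2 mL/kg) or po in 0.4% aqueous methylcellulose (4 mL/kg). The maximum BP fall over 4 h versus vehicle controls was taken, averaged over four or more animals.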

[3] = target: T1, Angiotensin-converting enzyme (Oryctolagus cuniculus, UniProt P12822); experiment: Tested in vitro for its inhibitory activity against angiotensin converting enzyme
T1 sequence (P12822 whole entry): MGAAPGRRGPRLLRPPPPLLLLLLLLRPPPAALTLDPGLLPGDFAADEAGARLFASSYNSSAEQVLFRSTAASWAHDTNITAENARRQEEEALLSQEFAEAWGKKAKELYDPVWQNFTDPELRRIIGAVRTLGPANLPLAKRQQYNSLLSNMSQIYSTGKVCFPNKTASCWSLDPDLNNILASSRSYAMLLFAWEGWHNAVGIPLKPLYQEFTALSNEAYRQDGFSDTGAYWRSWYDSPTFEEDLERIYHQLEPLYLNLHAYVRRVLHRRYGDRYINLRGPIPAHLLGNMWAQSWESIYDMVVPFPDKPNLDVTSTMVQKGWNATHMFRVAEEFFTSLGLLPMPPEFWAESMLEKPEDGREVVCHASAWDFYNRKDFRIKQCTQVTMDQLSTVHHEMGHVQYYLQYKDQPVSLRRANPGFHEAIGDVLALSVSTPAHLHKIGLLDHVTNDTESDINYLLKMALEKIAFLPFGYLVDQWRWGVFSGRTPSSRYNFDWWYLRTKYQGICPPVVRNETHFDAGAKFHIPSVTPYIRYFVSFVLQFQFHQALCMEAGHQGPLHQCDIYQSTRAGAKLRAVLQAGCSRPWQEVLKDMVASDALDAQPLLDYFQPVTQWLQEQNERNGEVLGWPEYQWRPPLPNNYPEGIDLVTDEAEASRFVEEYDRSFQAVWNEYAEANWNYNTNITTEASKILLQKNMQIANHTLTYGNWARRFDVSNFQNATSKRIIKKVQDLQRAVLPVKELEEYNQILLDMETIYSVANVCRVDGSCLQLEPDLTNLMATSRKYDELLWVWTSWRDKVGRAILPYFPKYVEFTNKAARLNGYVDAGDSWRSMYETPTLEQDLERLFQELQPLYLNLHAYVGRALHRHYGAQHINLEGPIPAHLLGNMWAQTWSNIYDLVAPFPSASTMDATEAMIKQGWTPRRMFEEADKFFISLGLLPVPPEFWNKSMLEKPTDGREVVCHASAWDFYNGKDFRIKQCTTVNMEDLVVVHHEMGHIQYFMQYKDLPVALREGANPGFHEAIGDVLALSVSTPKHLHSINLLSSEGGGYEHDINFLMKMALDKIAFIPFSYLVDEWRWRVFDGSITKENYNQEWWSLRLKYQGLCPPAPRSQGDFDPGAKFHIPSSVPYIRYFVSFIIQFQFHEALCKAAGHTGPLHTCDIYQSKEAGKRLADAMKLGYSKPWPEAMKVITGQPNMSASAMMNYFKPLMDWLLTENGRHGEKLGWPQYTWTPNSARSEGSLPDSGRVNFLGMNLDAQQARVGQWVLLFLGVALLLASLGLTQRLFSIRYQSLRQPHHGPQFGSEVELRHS

Rattus norvegicus [4] = experiment: Tested for in vivo Antihypertensive activity in DOCA rat by giving subcutaneous dose of 30 mg/kg; assay type: functional; in short: as §2
Neprilysin [5] = target: T2, Neprilysin (Oryctolagus cuniculus, UniProt P08049); experiment: In vitro inhibitory activity against neutral endopeptidase (NEP)
T2 sequence (P08049 whole entry): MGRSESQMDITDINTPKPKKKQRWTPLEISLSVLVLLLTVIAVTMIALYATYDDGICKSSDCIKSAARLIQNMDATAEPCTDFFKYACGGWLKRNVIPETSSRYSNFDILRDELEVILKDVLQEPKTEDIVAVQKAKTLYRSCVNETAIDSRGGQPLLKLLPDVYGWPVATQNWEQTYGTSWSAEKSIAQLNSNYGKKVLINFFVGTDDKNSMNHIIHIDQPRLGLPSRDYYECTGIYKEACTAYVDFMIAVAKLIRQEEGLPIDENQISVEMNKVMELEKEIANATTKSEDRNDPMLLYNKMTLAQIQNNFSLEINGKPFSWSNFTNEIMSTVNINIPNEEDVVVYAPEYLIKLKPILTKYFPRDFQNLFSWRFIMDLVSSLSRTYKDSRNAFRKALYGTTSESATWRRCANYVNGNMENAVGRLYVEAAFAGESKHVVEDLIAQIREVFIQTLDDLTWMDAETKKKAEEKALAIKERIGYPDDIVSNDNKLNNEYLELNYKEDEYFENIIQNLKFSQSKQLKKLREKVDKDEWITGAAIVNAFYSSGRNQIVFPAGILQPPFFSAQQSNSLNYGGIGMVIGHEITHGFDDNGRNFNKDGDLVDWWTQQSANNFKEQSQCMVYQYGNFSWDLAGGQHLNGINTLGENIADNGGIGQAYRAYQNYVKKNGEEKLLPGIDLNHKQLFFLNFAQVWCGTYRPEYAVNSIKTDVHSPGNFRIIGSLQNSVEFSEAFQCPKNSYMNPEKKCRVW
In short: (§3)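 Purified rabbit kidney NEP (EC 24.11) was the enzyme source, with [³H]Leu-enkephalin as the substrate.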

Neprilysin [6] = target: T2, Neprilysin; experiment: Ttested for its inhibitory activity against neutral endopeptidase (NEP); in short: as §3
Rattus norvegicus [7] = experiment: Tested for in vivo Antihypertensive activity in DOCA rat by giving peroral dose of 1 mg/Kg; assay type: functional; in short: as §2
Rattus norvegicus [8] = experiment: Tested for in vivo Antihypertensive activity in DOCA rat by giving subcutaneous dose of 3 mg/kg; assay type: functional; in short: as §2
Rattus norvegicus [9] = experiment: In vivo potentiation of ANF Induced Hypotension in rat was determined by giving peroral dose of 3 mg/kg; assay type: functional; conditions: route oral
Rattus norvegicus [10] = experiment: In vivo potentiation of ANF Induced Hypotension in rat was determined by giving peroral dose of 10 mg/kg; assay type: functional; conditions: route oral
Rattus norvegicus [11] = experiment: Tested for in vivo Antihypertensive activity in DOCA rat by giving peroral dose of 10 mg/kg; assay type: functional; conditions: route oral; in short: as §2
Rattus norvegicus [12] = experiment: Tested for in vivo Antihypertensive activity in DOCA rat by giving subcutaneous dose of 1 mg/kg; assay type: functional; in short: as §2
Rattus norvegicus [13] = experiment: In vivo potentiation of ANF Induced Hypotension in rat was determined by giving subcutaneous dose of 10 mg/kg; assay type: functional; in short: as §1
Rattus norvegicus [14] = experiment: Tested for in vivo Antihypertensive activity in DOCA rat by giving peroral dose of 3 mg/kg; assay type: functional; conditions: route oral
In short: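 Male Sprague-Dawley rats (100–150 g at preparation) made DOCA-Na hypertensive, used 17–21 days after induction if mean BP >150 mmHg, nonfasted. Drug given orally as solution or suspension in 0.4% aqueous methylcellulose (4 mL/kg). Mean BP recorded after 90-min equilibration. Value is maximum BP fall over 4 h versus vehicle-treated controls, averaged over four or more animals.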

Rattus norvegicus [15] = experiment: Tested for in vivo Antihypertensive activity in DOCA rat by giving subcutaneous dose of 10 mg/kg; assay type: functional; in short: as §2
Rattus norvegicus [16] = experiment: In vivo potentiation of ANF Induced Hypotension in rat was determined by giving subcutaneous dose of 90 mg/kg ANF; assay type: functional
Rattus norvegicus [17] = experiment: Tested for in vivo Antihypertensive activity in DOCA rat by giving peroral dose of 3 mg/Kg; assay type: functional; in short: as §2
Rattus norvegicus [18] = experiment: Tested for in vivo Antihypertensive activity in DOCA rat by giving peroral dose of 1 mg/kg; assay type: functional; conditions: route oral; in short: as §2
Rattus norvegicus [19] = experiment: Ttested for in vivo Antihypertensive activity in DOCA rat by giving subcutaneous dose of 0.1 mg/kg; assay type: functional; in short: as §2

Row | IC50 [3] | IC50 (Neprilysin [5]) | SMILES | Delta blood pressure (Rattus norvegicus [1]) | Delta blood pressure (Rattus norvegicus [4]) | other results
1 | 1200 nM | 20 nM | Cc1ccc(CSC[C@@H](NC(=O)[C@H](CS)Cc2ccccc2)C(=O)O)cc1 | 48 mmHg | 33 mmHg | Delta blood pressure (Rattus norvegicus [2]): 28 mmHg
2 | – | – | COc1ccc(CSC[C@@H](NC(=O)[C@H](CS)Cc2ccccc2)C(=O)O)cc1 | 23 mmHg | – | Delta blood pressure (Rattus norvegicus [2]): 0 mmHg; IC50 (Neprilysin [6]): 17 nM
3 | 100 nM | 7 nM | CSCC[C@@H](NC(=O)[C@@H](CS)Cc1ccccc1C)C(=O)O | – | – | Delta blood pressure (Rattus norvegicus [7]): 24 mmHg; Delta blood pressure (Rattus norvegicus [8]): 43 mmHg
4 | – | – | CSCC[C@@H](NC(=O)[C@H](CSC(=O)c1ccccc1)Cc1ccccc1)C(N)=O | – | 0 mmHg | Delta blood pressure (Rattus norvegicus [9]): 19 mmHg; Delta blood pressure (Rattus norvegicus [10]): 52 mmHg
5 | – | > 300 nM | Cc1ccc(CSC[C@@H](NC(=O)[C@H](CS)Cc2ccccc2)C(N)=O)cc1 | 17 mmHg | – | Delta blood pressure (Rattus norvegicus [11]): 46 mmHg; Delta blood pressure (Rattus norvegicus [8]): 17 mmHg
6 | – | – | CC(=O)SC[C@H](Cc1ccccc1)C(=O)N[C@H](CSCc1ccc(C)cc1)C(=O)O | – | – | Delta blood pressure (Rattus norvegicus [10]): 20 mmHg
7 | 120 nM | 4 nM | CSCC[C@@H](NC(=O)C(CS)Cc1ccccc1)C(=O)O (stereo partly specified) | 25 mmHg | 42 mmHg | Delta blood pressure (Rattus norvegicus [2]): 18 mmHg
8 | 58 nM | 46 nM | C[C@H](CS)C(=O)N[C@H](CSCc1ccccc1)C(=O)O | 19 mmHg | 0 mmHg | –
9 | > 1000 nM | 2 nM | Cc1ccc(CSC[C@@H](NC(=O)[C@@H](CS)Cc2cccc3ccccc23)C(=O)O)cc1 | 0 mmHg | – | Delta blood pressure (Rattus norvegicus [2]): 33 mmHg; Delta blood pressure (Rattus norvegicus [11]): 8 mmHg; Delta blood pressure (Rattus norvegicus [12]): 47 mmHg; Delta blood pressure (Rattus norvegicus [8]): 26 mmHg
10 | – | – | CC(=O)SC[C@@H](Cc1ccccc1)C(=O)N[C@H](CSCc1ccc(C)cc1)C(=O)O | – | 48 mmHg | Delta blood pressure (Rattus norvegicus [13]): 42 mmHg
11 | > 1000 nM | > 300 nM | CSCC[C@@H](NC(=O)[C@H](CS)CCc1ccccc1)C(=O)O | – | – | Delta blood pressure (Rattus norvegicus [14]): 6 mmHg
12 | – | – | Cc1ccc(CSC[C@@H](NC(=O)[C@@H](CS)Cc2ccccc2)C(=O)O)cc1C | 23 mmHg | – | IC50 (Neprilysin [6]): 370 nM
13 | 19 nM | 11 nM | Cc1ccc(CSC[C@@H](NC(=O)[C@@H](CS)Cc2ccccc2)C(=O)O)cc1 | 48 mmHg | 17 mmHg | –
14 | – | – | CC(=O)SC[C@H](Cc1ccccc1)C(=O)N[C@H](CSCc1ccc(C)cc1)C(N)=O | – | – | Delta blood pressure (Rattus norvegicus [11]): 0 mmHg; Delta blood pressure (Rattus norvegicus [13]): 0 mmHg
15 | > 1000 nM | 32 nM | O=C(N[C@H](CSCc1ccccc1)C(=O)O)[C@H](CS)Cc1ccccc1 | – | 55 mmHg | Delta blood pressure (Rattus norvegicus [15]): 21 mmHg; Delta blood pressure (Rattus norvegicus [16]): 45 mmHg
16 | – | – | CSCC[C@@H](NC(=O)[C@@H](CSC(C)=O)Cc1ccccc1)C(N)=O | 23 mmHg | – | Delta blood pressure (Rattus norvegicus [17]): 39 mmHg
17 | 24 nM | 9 nM | O=C(N[C@H](CSCc1ccccc1)C(=O)O)[C@@H](CS)Cc1ccccc1 | – | 30 mmHg | Delta blood pressure (Rattus norvegicus [1]; 30 mg/kg): 35 mmHg; Delta blood pressure (Rattus norvegicus [15]): 17 mmHg
18 | – | – | CSCC[C@@H](NC(=O)C(CSC(C)=O)Cc1ccccc1)C(=O)N1CCCCC1 (stereo partly specified) | 38 mmHg | – | Delta blood pressure (Rattus norvegicus [15]): 32 mmHg; Delta blood pressure (Rattus norvegicus [8]): 3 mmHg
19 | 250 nM | > 300 nM | CCOC(=O)[C@@H](CCSC)NC(=O)[C@@H](CSC(C)=O)Cc1ccccc1C | 36 mmHg | – | Delta blood pressure (Rattus norvegicus [18]): 27 mmHg; Delta blood pressure (Rattus norvegicus [17]): 48 mmHg; Delta blood pressure (Rattus norvegicus [11]): 70 mmHg
20 | 28 nM | 2.4 nM | CCSC[C@@H](NC(=O)[C@@H](CS)Cc1ccccc1)C(=O)O | 19 mmHg | – | Delta blood pressure (Rattus norvegicus [11]): 61 mmHg; Delta blood pressure (Rattus norvegicus [12]): 22 mmHg; Delta blood pressure (Rattus norvegicus [19]): 21 mmHg
